Source: ChEMBL document CHEMBL1124223, “1-Substituted 7-[3-[(ethylamino)methyl]-1-pyrrolidinyl]-6,8- difluoro-1,4-dihydro-4-oxo-3-quinolinecarboxylic acids. New quantitative structure-activity relationships at N1 for the quinolone antibacterials” (1988)
Converted amounts (≈) assume the structure as drawn.

Legend:
Enterobacter cloacae = experiment: Minimum inhibitory concentration against Enterobacter cloacae. (MA2446).; type: functional
Escherichia coli [1] = experiment: Minimum inhibitory concentration against Escherichia coli (H560); type: functional
How it was run: (§1)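 MICs were determined by standard microtitration against a panel of 11 bacterial strains. Aqueous stock solutions were prepared with 0.1 N sodium or potassium hydroxide.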

Streptococcus pyogenes = experiment: Minimum inhibitory concentration against Streptococcus pyogenes (C203).; type: functional; how it was run: as §1
Enterobacter = experiment: Minimum inhibitory concentration against gram-negative enterobacteriaceae.; type: functional
How it was run: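 This value is the geometric mean of microtitration MICs for the Gram-negative Enterobacteriaceae strains in the 11-organism panel. Aqueous stocks were prepared in 0.1 N sodium or potassium hydroxide.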

Klebsiella pneumoniae = experiment: Minimum inhibitory concentration against Klebsiella pneumoniae (MGH-2); type: functional; how it was run: as §1
Escherichia coli [2] = experiment: Minimum inhibitory concentration against Escherichia coli (vogel); type: functional; how it was run: as §1
Staphylococcus aureus [3] = experiment: Minimum inhibitory concentration against Staphylococcus aureus (H-228).; type: functional; how it was run: as §1
Streptococcus pneumoniae = experiment: Minimum inhibitory concentration against Streptococcus pneumoniae (SV-1).; type: functional; how it was run: as §1
Providencia rettgeri = experiment: Minimum inhibitory concentration against Providencia rettgeri. (M1771); type: functional; how it was run: as §1
Pseudomonas aeruginosa = experiment: Minimum inhibitory concentration against Pseudomonas aeruginosa. (UI-18); type: functional; how it was run: as §1
[4] = biological target: DNA gyrase (Escherichia coli) (UniProt P0AES6+P0AES4); experiment: Concentration required for 50% inhibition of gyrase.; type: protein-complex assay
How it was run: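 DNA gyrase inhibition: the drug concentration (µg/mL) giving 50% inhibition (I50) was recorded, along with the lowest concentration inducing gyrase-mediated DNA cleavage. Data come from duplicate experiments with ±50% reproducibility.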

Staphylococcus aureus [5] = experiment: Minimum inhibitory concentration against Staphylococcus aureus (UC76).; type: functional; how it was run: as §1
Enterococcus faecalis = experiment: Minimum inhibitory concentration against Streptococcus faecalis (MGH-2).; type: functional; how it was run: as §1
Mus musculus [6] = experiment: In vivo activity against Pseudomonas aeruginosa (po); type: functional; conditions: read-out: PD50
How it was run: (§2)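 Median protective dose (PD50, mg/kg) measured in acute, lethal, systemic infections in female Charles River CD-1 mice. A single dose of compound was given at the time of bacterial challenge. Aqueous stock solutions were made with 0.1 N sodium or potassium hydroxide.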

Mus musculus [7] = experiment: In vivo activity against Streptococcus pneumoniae (po); type: functional; conditions: read-out: PD50; how it was run: as §2
Mus musculus [8] = experiment: In vivo activity against Streptococcus pyogenes (sc); type: functional; conditions: read-out: PD50; how it was run: as §2
Mus musculus [9] = experiment: In vivo activity against Escherichia coli (sc); type: functional; conditions: read-out: PD50; how it was run: as §2
Mus musculus [10] = experiment: In vivo activity against Streptococcus pyogenes (po); type: functional; conditions: read-out: PD50; how it was run: as §2
Mus musculus [11] = experiment: In vivo activity against Escherichia coli (po); type: functional; conditions: read-out: PD50; how it was run: as §2
Mus musculus [12] = experiment: In vivo activity against Pseudomonas aeruginosa (sc); type: functional; conditions: read-out: PD50; how it was run: as §2
Mus musculus [13] = experiment: In vivo activity against Streptococcus pneumoniae (sc); type: functional; conditions: read-out: PD50; how it was run: as §2

SMILES	MIC (Enterobacter cloacae)	MIC (Escherichia coli [1])	MIC (Streptococcus pyogenes)	MIC (Enterobacter)	MIC (Klebsiella pneumoniae)	MIC (Escherichia coli [2])	MIC (Staphylococcus aureus [3])	MIC (Streptococcus pneumoniae)	MIC (Providencia rettgeri)	MIC (Pseudomonas aeruginosa)	IC50 [4]	MIC (Staphylococcus aureus [5])	MIC (Enterococcus faecalis)	further results
CCNCC1CCN(c2c(F)cc3c(=O)c(C(=O)O)cn(CC4CC4)c3c2F)C1 (stereo not given)	3.1 µg/mL (≈ 7.65 µM)	0.8 µg/mL (≈ 1.97 µM)	0.4 µg/mL (≈ 0.987 µM)	2.09 µg/mL (≈ 5.15 µM)	1.6 µg/mL (≈ 3.95 µM)	0.8 µg/mL (≈ 1.97 µM)	0.2 µg/mL (≈ 0.493 µM)	0.8 µg/mL (≈ 1.97 µM)	12.5 µg/mL (≈ 30.8 µM)	25 µg/mL (≈ 61.7 µM)	30 µg/mL (≈ 74 µM)	0.1 µg/mL (≈ 0.247 µM)	0.8 µg/mL (≈ 1.97 µM)	
CN1CCN(c2c(F)cc3c(=O)c(C(=O)O)cn(CCF)c3c2F)CC1 [FLEROXACIN]	0.2 µg/mL (≈ 0.542 µM)	0.1 µg/mL (≈ 0.271 µM)	6.3 µg/mL (≈ 17.1 µM)	0.2 µg/mL (≈ 0.542 µM)	0.2 µg/mL (≈ 0.542 µM)	0.2 µg/mL (≈ 0.542 µM)	0.8 µg/mL (≈ 2.17 µM)	6.3 µg/mL (≈ 17.1 µM)	0.4 µg/mL (≈ 1.08 µM)	1.6 µg/mL (≈ 4.33 µM)		0.2 µg/mL (≈ 0.542 µM)	3.1 µg/mL (≈ 8.39 µM)	
CCNCC1CCN(c2c(F)cc3c(=O)c(C(=O)O)cn(C(C)C)c3c2F)C1 (stereo not given)	1.6 µg/mL (≈ 4.07 µM)	0.2 µg/mL (≈ 0.508 µM)	0.2 µg/mL (≈ 0.508 µM)	1.05 µg/mL (≈ 2.67 µM)	0.8 µg/mL (≈ 2.03 µM)	0.8 µg/mL (≈ 2.03 µM)	0.4 µg/mL (≈ 1.02 µM)	0.8 µg/mL (≈ 2.03 µM)	6.3 µg/mL (≈ 16 µM)	12.5 µg/mL (≈ 31.8 µM)	28 µg/mL (≈ 71.2 µM)	0.2 µg/mL (≈ 0.508 µM)	1.6 µg/mL (≈ 4.07 µM)	
CCNCC1CCN(c2c(F)cc3c(=O)c(C(=O)O)cn(-c4ccccc4)c3c2F)C1 (stereo not given)	1.6 µg/mL (≈ 3.74 µM)	0.8 µg/mL (≈ 1.87 µM)	1.6 µg/mL (≈ 3.74 µM)	1.83 µg/mL (≈ 4.28 µM)	1.6 µg/mL (≈ 3.74 µM)	1.6 µg/mL (≈ 3.74 µM)	0.8 µg/mL (≈ 1.87 µM)	1.6 µg/mL (≈ 3.74 µM)	6.3 µg/mL (≈ 14.7 µM)	6.3 µg/mL (≈ 14.7 µM)	29 µg/mL (≈ 67.8 µM)	0.2 µg/mL (≈ 0.468 µM)	0.8 µg/mL (≈ 1.87 µM)	
CNn1cc(C(=O)O)c(=O)c2cc(F)c(N3CCN(C)CC3)cc21 [AMIFLOXACIN]		0.025 µg/mL (≈ 0.0748 µM)	12.5 µg/mL (≈ 37.4 µM)	0.1 µg/mL (≈ 0.299 µM)	0.2 µg/mL (≈ 0.598 µM)	0.1 µg/mL (≈ 0.299 µM)	1.6 µg/mL (≈ 4.79 µM)	12.5 µg/mL (≈ 37.4 µM)	0.2 µg/mL (≈ 0.598 µM)	0.8 µg/mL (≈ 2.39 µM)		0.4 µg/mL (≈ 1.2 µM)	3.1 µg/mL (≈ 9.27 µM)	
CCNCC1CCN(c2c(F)cc3c(=O)c(C(=O)O)cn(C4CCCCC4)c3c2F)C1 (stereo not given)	25 µg/mL (≈ 57.7 µM)	3.1 µg/mL (≈ 7.15 µM)	6.3 µg/mL (≈ 14.5 µM)	16.5 µg/mL (≈ 38.1 µM)	12.5 µg/mL (≈ 28.8 µM)	6.3 µg/mL (≈ 14.5 µM)	6.3 µg/mL (≈ 14.5 µM)	3.1 µg/mL (≈ 7.15 µM)	> 100 µg/mL	> 100 µg/mL	30 µg/mL (≈ 69.2 µM)	3.1 µg/mL (≈ 7.15 µM)	6.3 µg/mL (≈ 14.5 µM)	
CCNCC1CCN(c2c(F)cc3c(=O)c(C(=O)O)cn(NC)c3c2F)C1 (stereo not given)	0.2 µg/mL (≈ 0.526 µM)	0.2 µg/mL (≈ 0.526 µM)	0.2 µg/mL (≈ 0.526 µM)	0.3 µg/mL (≈ 0.789 µM)	0.2 µg/mL (≈ 0.526 µM)	0.2 µg/mL (≈ 0.526 µM)	0.4 µg/mL (≈ 1.05 µM)	0.1 µg/mL (≈ 0.263 µM)	1.6 µg/mL (≈ 4.21 µM)	0.8 µg/mL (≈ 2.1 µM)	27 µg/mL (≈ 71 µM)	0.2 µg/mL (≈ 0.526 µM)	0.4 µg/mL (≈ 1.05 µM)	
CCNCC1CCN(c2c(F)cc3c(=O)c(C(=O)O)cn(C4CC4)c3c2F)C1 (stereo not given) [PD-117558]	0.1 µg/mL (≈ 0.255 µM)	0.013 µg/mL (≈ 0.0332 µM)	0.025 µg/mL (≈ 0.0639 µM)	0.06 µg/mL (≈ 0.153 µM)	0.05 µg/mL (≈ 0.128 µM)	0.05 µg/mL (≈ 0.128 µM)	0.05 µg/mL (≈ 0.128 µM)	0.025 µg/mL (≈ 0.0639 µM)	0.2 µg/mL (≈ 0.511 µM)	0.4 µg/mL (≈ 1.02 µM)	1.4 µg/mL (≈ 3.58 µM)	0.006 µg/mL (≈ 0.0153 µM)	0.025 µg/mL (≈ 0.0639 µM)	ED50 (Mus musculus [6]): 40 mg/kg; ED50 (Mus musculus [7]): 3 mg/kg; ED50 (Mus musculus [8]): 0.5 mg/kg; ED50 (Mus musculus [9]): 1 mg/kg; ED50 (Mus musculus [10]): 2 mg/kg; ED50 (Mus musculus [11]): 4 mg/kg; ED50 (Mus musculus [12]): 13 mg/kg; ED50 (Mus musculus [13]): 2 mg/kg
CCNCC1CCN(c2c(F)cc3c(=O)c(C(=O)O)cn(OC)c3c2F)C1 (stereo not given)	0.4 µg/mL (≈ 1.05 µM)	0.4 µg/mL (≈ 1.05 µM)	0.8 µg/mL (≈ 2.1 µM)	0.46 µg/mL (≈ 1.21 µM)	0.2 µg/mL (≈ 0.524 µM)	0.4 µg/mL (≈ 1.05 µM)	0.8 µg/mL (≈ 2.1 µM)	0.8 µg/mL (≈ 2.1 µM)	1.6 µg/mL (≈ 4.2 µM)	6.3 µg/mL (≈ 16.5 µM)	27 µg/mL (≈ 70.8 µM)	0.2 µg/mL (≈ 0.524 µM)	0.8 µg/mL (≈ 2.1 µM)	
O=C(O)c1cn(C2CC2)c2cc(N3CCNCC3)c(F)cc2c1=O [CIPROFLOXACIN]		0.025 µg/mL (≈ 0.0754 µM)	0.8 µg/mL (≈ 2.41 µM)	0.06 µg/mL (≈ 0.181 µM)	0.1 µg/mL (≈ 0.302 µM)		3.1 µg/mL (≈ 9.36 µM)	1.6 µg/mL (≈ 4.83 µM)	0.1 µg/mL (≈ 0.302 µM)	0.4 µg/mL (≈ 1.21 µM)		0.2 µg/mL (≈ 0.604 µM)	0.8 µg/mL (≈ 2.41 µM)	ED50 (Mus musculus [6]): 25 mg/kg; ED50 (Mus musculus [7]): > 100 mg/kg; ED50 (Mus musculus [8]): 20 mg/kg; ED50 (Mus musculus [9]): 0.3 mg/kg; ED50 (Mus musculus [10]): > 100 mg/kg; ED50 (Mus musculus [11]): 1 mg/kg; ED50 (Mus musculus [12]): 5 mg/kg; ED50 (Mus musculus [13]): 29 mg/kg
